Data on 13 molecules can be found in ChEMBL document CHEMBL1212918, “Computer-aided optimization of phosphinic inhibitors of bacterial ureases” (J Med Chem, 2010).

A short description of assay [1]: Inhibition of Klebsiella aerogenes urease.
The nature of assay [2]: Inhibition of Bacillus pasteurii CCM 2056 urease by berthelot colorimetric assay. Further details: species or system Sporosarcina pasteurii. In a few lines:
(§1)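 Urease partially purified from the cells of each strain, which were grown aerobically at 37 °C in yeast extract/urea/1 mM NiCl2 medium at pH 9.0. Purification used anion exchange followed by phenyl-Sepharose. Enzyme incubated at 30 °C in 3 mM phosphate pH 7.0 with increasing inhibitor concentrations and urea 10–100 mM. Activity read by modified Berthelot colorimetry. IC50 and Ki were derived by equation fitting.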

Assay [3] in a line: Inhibition of Proteus vulgaris CCM 1956 urease by berthelot colorimetric assay. In a few lines: as §1

As to `CC(=O)NO` [ACETOHYDROXAMIC ACID], affinity in assay [1] was put at a Ki of 2.6 µM. That is a single-digit micromolar value.

For `CN(C)CP(=O)(O)CO` [(DIMETHYLAMINO)METHYL(HYDROXYMETHYL)PHOSPHINIC ACID], in assay [2], the IC50 (in general, the midpoint of a concentration-inhibition curve) was 67.6 µM and the affinity, expressed as Ki, was 5 µM. Further, in assay [3], it took 17.2 µM to reach half-maximal inhibition (IC50) and affinity was put at a Ki of 3.1 µM.

As for `CNCP(C)(=O)O` [METHYL((METHYLAMINO)METHYL)PHOSPHINIC ACID], in assay [3], the Ki (as a rule, a dissociation constant, usually derived from enzyme kinetics or from competition with a known ligand) was 27 µM. In other words, the double-digit micromolar range.

In assay [2], `O=C(NCP(O)(=S)CO)OCc1ccccc1` (stereo not drawn) registered an IC50 of 1420 µM and an inhibition constant (Ki) of 428 µM. Also, in assay [3], half-maximal inhibition (IC50) required 976 µM and the Ki worked out at 143 µM.

For the molecule `O=C(CNC(=O)OCc1ccccc1)NCP(=O)(O)CO`, in assay [2], the IC50 was determined as 5 µM and the Ki is 1.35 µM. In assay [3], half-maximal inhibition (IC50) was put at 3.6 µM and the affinity, expressed as Ki, was 1.96 µM.

Regarding `CP(=O)(O)CNC(=O)CN`, affinity in assay [3] was put at a Ki of 30 µM. That is a double-digit micromolar value.

As to `CN(C)CC(=O)NCP(=O)(O)CO`, in assay [2], half-maximal inhibition (IC50) was put at 2.15 µM and the Ki was found to be 1.15 µM. In assay [3], it took 0.86 µM to reach half-maximal inhibition (IC50) and the Ki was 0.43 µM.

For `O=C(NCP(=O)(O)CO)OCc1ccccc1`, the IC50 in assay [2] was 889 µM; in assay [3] it was 377 µM. Moreover, the Ki in assay [2] amounted to 376 µM; in assay [3], 41.9 µM.

In the case of `CNCC(=O)NCP(=O)(O)CO`, in assay [2], half-maximal inhibition (IC50) was put at 25.4 µM and the Ki was 10.6 µM. For the same molecule, in assay [3], half-maximal inhibition (IC50) required 20.6 µM and affinity was put at a Ki of 16.2 µM.

Consider `NCC(=O)NCP(=O)(O)CO`, for which, in assay [2], the IC50 was 85 µM and the inhibitory constant (Ki) was determined as 30.5 µM. Further, in assay [3], inhibition was half-maximal at 14.9 µM (IC50) and affinity was put at a Ki of 7.3 µM.

`O=C(NCP(=O)(O)CO)c1ccccc1` [BENZOYLAMINOMETHYL(HYDROXYMETHYL)PHOSPHINIC ACID]: in assay [2], the IC50 is 69 µM and the Ki amounted to 31.9 µM. In assay [3], this molecule returned an IC50 of 28 µM and a Ki of 9.2 µM.

In the case of `NCP(=O)(O)CO` [AMINOMETHYL(HYDROXYMETHYL)PHOSPHINIC ACID], in assay [2], 423 µM corresponded to half-maximal inhibition (IC50) and the inhibitory constant (Ki) stood at 95 µM. Also, in assay [3], the IC50 stood at 47.7 µM and the Ki was found to be 27.5 µM.

Take `CNCP(=O)(O)CO` [HYDROXYMETHYL((METHYLAMINO)METHYL)PHOSPHINIC ACID]: the IC50 in assay [2] turned out to be 1.59 µM; in assay [3], 0.96 µM. Further, the figures for the Ki in assay [2] and in assay [3] were 0.43 µM and 0.36 µM, respectively.
